Measurements of several laboratories.
Protocols differ between the studies behind these lines.
EGFR: Epidermal growth factor receptor (EGFR, Homo sapiens, UniProt P00533)
APC: Adenomatous polyposis coli protein (APC, Homo sapiens, UniProt P25054)
Ephx2: Bifunctional epoxide hydrolase 2 (Ephx2, Mus musculus, UniProt P34914)
AMY1A: Alpha-amylase 1A (AMY1A, Homo sapiens, UniProt P0DUB6)

Cc1ncc(CN2CCN(Cc3ccccn3)CC2)c2cc(C(=O)c3ccc4c(c3)OCCO4)oc12 — IC50 (EGFR; enzyme activity, inhibitor, ADP detection): 40.5 nM
CC(C)C[C@H](NC(=O)[C@H](Cc1ccc2ccccc2c1)NC(=O)[C@H](CCC(=O)O)NC(=O)c1ccccn1)C(=O)NC1CC1c1ccccc1 (stereo partly drawn) — IC50 (APC; ligand displacement, FP): 30200 nM
O=C(Nc1ccc(-c2cnc3ccccc3c2)cc1)C1CCN(S(=O)(=O)c2ccccc2Cl)CC1 — IC50 (Ephx2; enzyme activity, inhibitor, fluorescence): 116 nM
Cc1ncc(CN2CCc3ccccc3C2)c2cc(C(=O)c3ccc4c(c3)OCCO4)oc12 — IC50 (EGFR; enzyme activity, inhibitor, ADP detection): 12.9 nM
Oc1ccc([C@@H]2c3c(O)cc(O)cc3[C@@H]3c4c(cc(O)cc4[C@H]2[C@@H]2c4cc(O)cc5c4[C@@H](c4cc(O)cc(O)c4[C@H]2c2ccc(O)cc2)[C@H](c2ccc(O)cc2)O5)O[C@H]3c2ccc(O)cc2)cc1 — IC50 (AMY1A; enzyme activity, inhibitor): 33700 nM
CC(C)C[C@H](NC(=O)[C@H](Cc1ccc2ccccc2c1)NC(=O)[C@H](CCC(=O)O)NC(=O)c1cccc(C(F)(F)F)c1)C(=O)NC1CC1c1ccccc1 (stereo partly drawn) — IC50 (APC; ligand displacement, FP): 10700 nM
Cc1ccc2c(-c3cc4c(CN5CCN(Cc6ccccn6)CC5)cnc(C)c4o3)cc(=O)oc2c1 — IC50 (Epidermal growth factor receptor (EGFR, Homo sapiens, UniProt P00533, C797S/L858R/T790M); enzyme activity, inhibitor, ADP detection): 5.77 nM
CC(C)C[C@H](NC(=O)[C@H](Cc1ccc2ccccc2c1)NC(=O)[C@H](CCC(=O)O)NC(=O)C1CCCCC1)C(=O)NC1CC1c1ccccc1 (stereo partly drawn) — IC50 (APC; ligand displacement, FP): 21900 nM
O=C(Nc1ccc(-c2ccc3ccccc3n2)cc1)C1CCN(S(=O)(=O)c2ccccc2Cl)CC1 — IC50 (Ephx2; enzyme activity, inhibitor, fluorescence): 182 nM
Oc1ccc([C@@H]2c3c(O)cc(O)cc3[C@@H]3c4c(cc(O)c5c4[C@@H]2[C@H](c2ccc(O)cc2)[C@H]5c2cc(O)cc4c2[C@@H](c2cc(O)cc(O)c2)[C@H](c2ccc(O)cc2)O4)O[C@H]3c2ccc(O)cc2)cc1 — IC50 (AMY1A; enzyme activity, inhibitor): 5300 nM
CC(C)C[C@H](NC(=O)[C@H](Cc1ccc2ccccc2c1)NC(=O)[C@H](CCC(=O)O)NC(=O)c1ccccc1)C(=O)NC1CC1c1ccccc1 (stereo partly drawn) — IC50 (APC; ligand displacement, FP): 77600 nM
O=C(Nc1ccc(-c2cccc3cccnc23)cc1)C1CCN(S(=O)(=O)c2ccccc2Cl)CC1 — IC50 (Ephx2; enzyme activity, inhibitor, fluorescence): 95.9 nM
CC(C)C[C@H](NC(=O)[C@H](Cc1ccc2ccccc2c1)NC(=O)[C@H](CCC(=O)O)NC(=O)C1N=CN=N1)C(=O)NC1CC1c1ccccc1 (stereo partly drawn) — IC50 (APC; ligand displacement, FP): 81300 nM
Cc1c(Cc2ccccc2)c(=O)oc2c(C)c(OCC(=O)NN=Cc3ccccc3)ccc12 — IC50 (EGFR; enzyme activity, inhibitor, ATP luminescence): 307 nM
O=C(Nc1ccc(-c2ccnc3ccccc23)cc1)C1CCN(S(=O)(=O)c2ccccc2Cl)CC1 — IC50 (Ephx2; enzyme activity, inhibitor, fluorescence): 28.6 nM
